Test results as given in ChEMBL document CHEMBL1144389, “Optimization of purine based PDE1/PDE5 inhibitors to a potent and selective PDE5 inhibitor for the treatment of male ED” (Bioorg Med Chem Lett, 2005).

Tests used:
[1] = biological target: T1, cGMP-specific 3',5'-cyclic phosphodiesterase (Homo sapiens, UniProt O76074); test: Inhibition of human phosphodiesterase 5
[2] = biological target: Phosphodiesterases; PDE5 & PDE6 (Homo sapiens) (UniProt O76074+Q13956+P18545+P35913+O43924+P16499+P51160); test: Relative binding to Phosphodiesterase 6 and Phosphodiesterase 5, ratio of IC50; type: protein assay
[3] = biological target: Phosphodiesterase, PDE1/PDE5 (Homo sapiens) (UniProt O76074+P54750+Q01064+Q14123); test: Relative binding to Phosphodiesterase 1 and Phosphodiesterase 5, ratio of IC50; type: protein assay
[4] = biological target: Dual 3',5'-cyclic-AMP and -GMP phosphodiesterase 11A (Homo sapiens, UniProt Q9HCR9); test: Inhibition of human phosphodiesterase 11
Dual 3',5'-cyclic-AMP and -GMP phosphodiesterase 11A, sequence (Q9HCR9 whole entry): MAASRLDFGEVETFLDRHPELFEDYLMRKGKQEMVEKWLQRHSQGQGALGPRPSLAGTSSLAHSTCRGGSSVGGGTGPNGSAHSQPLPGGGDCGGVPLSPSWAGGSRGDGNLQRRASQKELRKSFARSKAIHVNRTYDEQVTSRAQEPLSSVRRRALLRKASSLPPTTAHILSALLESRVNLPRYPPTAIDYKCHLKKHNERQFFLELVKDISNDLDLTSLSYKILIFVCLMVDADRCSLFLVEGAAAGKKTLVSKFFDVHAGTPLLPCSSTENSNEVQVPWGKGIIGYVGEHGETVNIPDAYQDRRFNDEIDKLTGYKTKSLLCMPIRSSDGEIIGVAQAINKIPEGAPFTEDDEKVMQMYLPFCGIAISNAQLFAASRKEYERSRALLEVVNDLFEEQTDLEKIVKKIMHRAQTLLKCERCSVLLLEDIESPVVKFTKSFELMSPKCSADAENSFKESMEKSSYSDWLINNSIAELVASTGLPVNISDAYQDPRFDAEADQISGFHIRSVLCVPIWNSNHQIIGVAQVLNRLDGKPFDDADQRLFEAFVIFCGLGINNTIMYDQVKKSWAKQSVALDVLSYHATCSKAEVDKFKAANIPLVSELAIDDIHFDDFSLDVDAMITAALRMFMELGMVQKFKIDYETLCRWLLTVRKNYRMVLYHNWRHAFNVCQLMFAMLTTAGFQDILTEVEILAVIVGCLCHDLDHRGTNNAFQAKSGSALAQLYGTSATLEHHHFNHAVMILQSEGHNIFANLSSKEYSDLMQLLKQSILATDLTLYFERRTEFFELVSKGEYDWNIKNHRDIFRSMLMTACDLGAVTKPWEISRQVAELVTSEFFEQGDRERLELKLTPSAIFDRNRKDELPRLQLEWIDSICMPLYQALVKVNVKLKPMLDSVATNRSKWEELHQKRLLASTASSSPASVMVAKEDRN

[5] = biological target: cAMP and cAMP-inhibited cGMP 3',5'-cyclic phosphodiesterase 10A (Homo sapiens, UniProt Q9Y233); test: Inhibitory concentration against human phosphodiesterase 10
cAMP and cAMP-inhibited cGMP 3',5'-cyclic phosphodiesterase 10A, sequence (Q9Y233 whole entry): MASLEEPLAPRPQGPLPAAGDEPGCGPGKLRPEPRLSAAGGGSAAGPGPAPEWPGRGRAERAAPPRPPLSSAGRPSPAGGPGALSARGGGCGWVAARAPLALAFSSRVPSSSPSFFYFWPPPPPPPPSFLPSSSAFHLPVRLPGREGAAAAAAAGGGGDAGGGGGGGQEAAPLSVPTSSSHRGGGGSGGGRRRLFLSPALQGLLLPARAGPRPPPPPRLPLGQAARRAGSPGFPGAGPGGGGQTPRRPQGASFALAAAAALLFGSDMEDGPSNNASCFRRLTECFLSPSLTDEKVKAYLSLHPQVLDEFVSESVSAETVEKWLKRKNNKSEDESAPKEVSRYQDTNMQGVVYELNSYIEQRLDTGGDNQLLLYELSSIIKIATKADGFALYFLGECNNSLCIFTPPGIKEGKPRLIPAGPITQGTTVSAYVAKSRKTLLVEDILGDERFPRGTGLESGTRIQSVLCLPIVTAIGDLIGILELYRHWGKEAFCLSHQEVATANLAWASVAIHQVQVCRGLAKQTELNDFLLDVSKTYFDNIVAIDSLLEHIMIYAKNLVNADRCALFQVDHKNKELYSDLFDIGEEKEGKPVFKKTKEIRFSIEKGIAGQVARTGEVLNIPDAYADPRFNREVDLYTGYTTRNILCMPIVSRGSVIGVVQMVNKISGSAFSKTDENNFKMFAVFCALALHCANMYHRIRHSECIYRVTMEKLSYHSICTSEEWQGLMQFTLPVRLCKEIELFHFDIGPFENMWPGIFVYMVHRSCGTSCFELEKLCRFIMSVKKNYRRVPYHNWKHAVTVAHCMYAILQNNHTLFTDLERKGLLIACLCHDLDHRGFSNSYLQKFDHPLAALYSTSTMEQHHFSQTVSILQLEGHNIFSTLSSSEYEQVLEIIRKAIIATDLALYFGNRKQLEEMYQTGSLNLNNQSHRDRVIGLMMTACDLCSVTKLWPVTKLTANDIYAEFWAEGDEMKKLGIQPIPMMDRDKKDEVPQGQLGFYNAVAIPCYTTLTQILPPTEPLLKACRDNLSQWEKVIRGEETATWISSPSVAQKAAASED

[6] = Inhibitory concentration against human phosphodiesterase 8 activity
In short: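 Scintillation proximity assay using a cAMP-PDE SPA kit, with 0.05 μM cAMP as substrate.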

[7] = biological target: cGMP-dependent 3',5'-cyclic phosphodiesterase (Homo sapiens, UniProt O00408); test: Inhibition of human phosphodiesterase 2
cGMP-dependent 3',5'-cyclic phosphodiesterase, sequence (O00408 whole entry): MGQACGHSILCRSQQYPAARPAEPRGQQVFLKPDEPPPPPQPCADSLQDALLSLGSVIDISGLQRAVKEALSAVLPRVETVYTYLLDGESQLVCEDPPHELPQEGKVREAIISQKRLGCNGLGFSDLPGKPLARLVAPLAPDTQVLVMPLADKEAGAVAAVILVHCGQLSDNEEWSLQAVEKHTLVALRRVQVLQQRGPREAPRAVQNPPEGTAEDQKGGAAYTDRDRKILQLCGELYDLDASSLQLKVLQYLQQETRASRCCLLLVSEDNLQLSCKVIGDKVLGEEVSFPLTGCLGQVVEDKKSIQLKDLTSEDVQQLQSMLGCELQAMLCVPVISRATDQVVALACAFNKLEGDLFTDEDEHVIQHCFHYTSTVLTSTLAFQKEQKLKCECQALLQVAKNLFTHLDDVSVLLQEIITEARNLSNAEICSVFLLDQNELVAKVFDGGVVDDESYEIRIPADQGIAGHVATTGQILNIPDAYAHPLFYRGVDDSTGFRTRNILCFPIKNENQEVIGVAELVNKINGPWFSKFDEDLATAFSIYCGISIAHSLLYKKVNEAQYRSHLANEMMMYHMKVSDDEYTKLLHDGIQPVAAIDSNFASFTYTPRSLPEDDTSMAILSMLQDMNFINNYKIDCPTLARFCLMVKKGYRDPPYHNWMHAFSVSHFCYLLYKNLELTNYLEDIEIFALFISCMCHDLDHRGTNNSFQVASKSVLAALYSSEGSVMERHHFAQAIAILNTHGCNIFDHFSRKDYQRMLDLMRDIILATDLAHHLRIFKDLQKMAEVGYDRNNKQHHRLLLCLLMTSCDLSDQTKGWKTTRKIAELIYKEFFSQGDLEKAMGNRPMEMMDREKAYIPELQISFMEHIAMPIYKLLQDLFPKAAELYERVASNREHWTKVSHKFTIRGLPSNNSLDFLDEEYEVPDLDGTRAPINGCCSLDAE

[8] = biological target: Phosphodiesterase 3 (Homo sapiens, UniProt Q14432+Q13370); test: Inhibition of human phosphodiesterase 3; type: protein assay
[9] = biological target: Phosphodiesterase 6; test: Inhibition of human phosphodiesterase 6; type: protein assay
[10] = biological target: Phosphodiesterase 1 (Homo sapiens, UniProt P54750+Q01064+Q14123); test: Inhibition of human phosphodiesterase 1; type: protein assay
[11] = biological target: High affinity cGMP-specific 3',5'-cyclic phosphodiesterase 9A (Homo sapiens, UniProt O76083); test: Inhibition of Phosphodiesterase 9
High affinity cGMP-specific 3',5'-cyclic phosphodiesterase 9A, sequence (O76083 whole entry): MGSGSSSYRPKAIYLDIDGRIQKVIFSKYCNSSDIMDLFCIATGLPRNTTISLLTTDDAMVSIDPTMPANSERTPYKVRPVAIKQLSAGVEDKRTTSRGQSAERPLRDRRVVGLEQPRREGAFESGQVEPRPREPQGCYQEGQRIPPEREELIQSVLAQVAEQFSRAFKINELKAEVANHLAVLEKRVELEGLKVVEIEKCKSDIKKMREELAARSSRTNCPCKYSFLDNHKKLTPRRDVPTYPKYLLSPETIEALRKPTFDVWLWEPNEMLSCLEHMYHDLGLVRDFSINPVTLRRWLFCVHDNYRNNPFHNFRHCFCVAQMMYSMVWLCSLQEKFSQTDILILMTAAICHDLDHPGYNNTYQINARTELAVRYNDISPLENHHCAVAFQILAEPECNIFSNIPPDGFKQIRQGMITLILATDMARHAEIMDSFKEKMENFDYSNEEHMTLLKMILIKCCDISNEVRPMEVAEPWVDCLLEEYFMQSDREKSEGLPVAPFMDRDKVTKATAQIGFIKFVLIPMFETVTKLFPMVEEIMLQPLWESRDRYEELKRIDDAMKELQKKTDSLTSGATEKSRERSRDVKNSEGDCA

[12] = biological target: Phosphodiesterase 7 (Homo sapiens, UniProt Q13946+Q9NP56); test: Inhibition of human phosphodiesterase 7; type: protein assay
[13] = biological target: Phosphodiesterase 4 (Homo sapiens, UniProt P27815+Q08499+Q07343+Q08493); test: Inhibition of human phosphodiesterase 4; type: protein assay
[14] = biological target: T1, cGMP-specific 3',5'-cyclic phosphodiesterase; test: Percentage inhibition of human phosphodiesterase 5 at 100 nM

Compound | IC50 [1] | Ratio [2] | also measured
CCN1C(=O)c2nc(C#Cc3ccccc3)n(Cc3ccc(O)cc3)c2N2C[C@@H](Cc3ccccc3)N=C12 | 6.5 nM | 23 | Ratio [3]: > 1540
CCCc1nc(C)c2c(=O)nc(-c3cc(S(=O)(=O)N4CCN(CC)CC4)ccc3OCC)[nH]n12 |  |  | IC50 [4]: 130 nM; IC50 [5]: 790 nM; IC50 [6]: > 10000 nM; IC50 [7]: > 10000 nM
CCN1C(=O)c2c(nc(Br)n2Cc2ccc(O)cc2)N2C[C@@H](Cc3ccccc3)N=C12 | 2.5 nM | 72 | IC50 [8]: > 10000 nM; IC50 [4]: 540 nM; IC50 [9]: 180 nM; IC50 [10]: > 10000 nM; IC50 [11]: > 10000 nM; Ratio [3]: > 4000; IC50 [5]: 2200 nM; IC50 [6]: > 10000 nM; IC50 [7]: > 10000 nM; IC50 [12]: > 10000 nM; IC50 [13]: 1400 nM
CON1C(=O)c2nc(Cc3ccccc3)n(Cc3ccccc3)c2N2C[C@@H](Cc3ccccc3)N=C12 |  |  | inhibition [14]: 17%
CCN1C(=O)c2nc(Cc3ccccc3)n(Cc3ccc(OC)cc3)c2N2C[C@@H](Cc3ccccc3)N=C12 | 38 nM | 7.5 | 
CCN1C(=O)c2c(nc(C#Cc3ccccc3)n2Cc2ccc(O)cc2)N2C[C@@H](Cc3ccccc3)N=C12 | 5.3 nM | 19.8 | 
CCN1C(=O)c2nc(Br)n(Cc3ccc(OC)cc3)c2N2C[C@@H](Cc3ccccc3)N=C12 | 48 nM | 7.8 | 
CCN1C(=O)c2c(nc(C#Cc3ccccc3)n2Cc2ccccc2)N2C[C@@H](Cc3ccccc3)N=C12 | 40 nM | 3.6 | 
CC(C)N1C(=O)c2nc(Cc3ccccc3)n(Cc3ccccc3)c2N2C[C@@H](Cc3ccccc3)N=C21 |  |  | inhibition [14]: 13%
CCN1C(=O)c2nc(Cc3ccccc3)n(Cc3ccccc3)c2N2C[C@@H](c3ccccc3)N=C12 | 40 nM | 1.3 | 
CCCN1C(=O)c2[nH]c(Cc3ccccc3)nc2N2C[C@@H](Cc3ccccc3)N=C12 |  |  | inhibition [14]: 25%
CCN1C(=O)c2c(nc(C)n2Cc2ccc(O)cc2)N2C[C@@H](Cc3ccccc3)N=C12 | 15 nM | 40 | 
CCN1C(=O)c2[nH]c(Cc3ccccc3)nc2N2C1=N[C@@H]1CCC[C@@H]12 | 19 nM |  | Ratio [3]: 342
CCCc1nn(C)c2c(=O)[nH]c(-c3cc(S(=O)(=O)N4CCN(C)CC4)ccc3OCC)nc12 |  |  | IC50 [6]: > 10000 nM
CCN1C(=O)c2c(nc(Cl)n2Cc2ccc(O)cc2)N2C[C@@H](Cc3ccccc3)N=C12 | 2.3 nM | 93.5 | Ratio [3]: > 4350
CCN1C(=O)c2[nH]c(Cc3ccccc3)nc2N2C[C@@H](C(C)C)N=C12 | 28 nM | 1 | Ratio [3]: 59
CCN1C(=O)c2nc(C#Cc3ccccc3)n(Cc3ccc(OC)cc3)c2N2C[C@@H](Cc3ccccc3)N=C12 | 20 nM | 4.5 | 
CC(C)N1C(=O)c2[nH]c(Cc3ccccc3)nc2N2C[C@@H](Cc3ccccc3)N=C21 | 22 nM | 4 | 
CN1C(=O)c2[nH]c(Cc3ccccc3)nc2N2C1=N[C@@H]1CCC[C@@H]12 |  |  | Ratio [3]: 1.3
O=C1c2[nH]c(Cc3ccccc3)nc2N2C[C@@H](Cc3ccccc3)N=C2N1CC(F)(F)F |  |  | inhibition [14]: 34%
CCN1C(=O)c2c(nc(Br)n2Cc2ccc(OC)cc2)N2C[C@@H](Cc3ccccc3)N=C12 |  | 4.8 | 
CCN1C(=O)c2c(nc(Cc3ccccc3)n2Cc2ccc(O)cc2)N2C[C@@H](Cc3ccccc3)N=C12 | 29 nM | 7.4 | 
CCC[C@@H]1CN2C(=N1)N(CC)C(=O)c1nc(Cc3ccccc3)n(Cc3ccccc3)c12 | 35 nM | 4.9 | Ratio [3]: > 286
CCN1C(=O)c2nc(Br)n(Cc3ccc(O)cc3)c2N2C[C@@H](Cc3ccccc3)N=C12 | 7.8 nM | 51.3 | Ratio [3]: > 1590

Compound | IC50 [1] | Ratio [2] | also measured
CCN1C(=O)c2[nH]c(Cc3ccccc3)nc2N2C[C@@H](Cc3ccccc3)N=C12 |  | 1.8 | Ratio [3]: > 2220
CC[C@@H]1CN2C(=N1)N(CC)C(=O)c1nc(Cc3ccccc3)n(Cc3ccccc3)c12 |  |  | inhibition [14]: 4%
O=C1c2nc(Cc3ccccc3)n(Cc3ccccc3)c2N2C[C@@H](Cc3ccccc3)N=C2N1C1CC1 |  |  | inhibition [14]: 12%
CCC[C@@H]1CN2C(=N1)N(CC)C(=O)c1[nH]c(Cc3ccccc3)nc12 | 60 nM | 0.7 | Ratio [3]: > 167
CCN1C(=O)c2nc(Cc3ccccc3)n(Cc3ccccc3)c2N2C[C@@H](Cc3ccccc3)N=C12 |  | 5.3 | Ratio [3]: > 313
CCN1C(=O)c2ncn(Cc3ccccc3)c2N2C[C@@H](Cc3ccccc3)N=C12 | 200 nM | 5 | 
CCN1C(=O)c2c(nc(C#Cc3ccccc3)n2Cc2ccc(OC)cc2)N2C[C@@H](Cc3ccccc3)N=C12 | 14 nM | 1.7 | 
CCN1C(=O)c2nc(C#Cc3ccccc3)n(Cc3ccccc3)c2N2C[C@@H](Cc3ccccc3)N=C12 |  | 15 | Ratio [3]: > 303
CN1CC(=O)N2[C@H](c3ccc4c(c3)OCO4)c3[nH]c4ccccc4c3C[C@@H]2C1=O |  |  | IC50 [8]: > 10000 nM; IC50 [10]: > 10000 nM; IC50 [11]: > 10000 nM; IC50 [5]: > 10000 nM; IC50 [6]: > 10000 nM; IC50 [7]: > 10000 nM; IC50 [12]: > 10000 nM
CCN1C(=O)c2nc(Cc3ccccc3)n(Cc3ccc(O)cc3)c2N2C[C@@H](Cc3ccccc3)N=C12 | 28 nM | 7.9 | 
CCN1C(=O)c2nc(Cl)n(Cc3ccccc3)c2N2C[C@@H](Cc3ccccc3)N=C12 | 60 nM | 7.3 | 
CCN1C(=O)c2nc(Br)n(Cc3ccccc3)c2N2C[C@@H](Cc3ccccc3)N=C12 | 145 nM | 4.5 | 
CCN1C(=O)c2c(nc(Cc3ccccc3)n2Cc2ccccc2)N2C[C@@H](Cc3ccccc3)N=C12 |  |  | inhibition [14]: 23%
CN1C(=O)c2nc(Cc3ccccc3)n(Cc3ccccc3)c2N2C[C@@H](Cc3ccccc3)N=C12 |  |  | inhibition [14]: 6%
CCN1C(=O)c2c(nc(Cc3ccccc3)n2Cc2ccc(OC)cc2)N2C[C@@H](Cc3ccccc3)N=C12 | 130 nM | 1.8 | 
CC[C@@H]1CN2C(=N1)N(CC)C(=O)c1[nH]c(Cc3ccccc3)nc12 | 33 nM | 2.4 | Ratio [3]: > 303
O=C1c2nc(Cc3ccccc3)n(Cc3ccccc3)c2N2C[C@@H](Cc3ccccc3)N=C2N1CC(F)(F)F |  |  | inhibition [14]: 7%
CCN1C(=O)c2c(nc(I)n2Cc2ccccc2)N2C[C@@H](Cc3ccccc3)N=C12 |  |  | inhibition [14]: 32%
CN1C(=O)c2[nH]c(Cc3ccccc3)nc2N2C[C@@H](Cc3ccccc3)N=C12 | 100 nM | 2.3 | Ratio [3]: 11
Oc1nc2n(c3nc(Cc4ccccc4)nc1-3)C[C@@H](Cc1ccccc1)N2 |  |  | inhibition [14]: 22%
C=CCN1C(=O)c2nc(Cc3ccccc3)n(Cc3ccccc3)c2N2C[C@@H](Cc3ccccc3)N=C12 |  |  | inhibition [14]: 17%
O=C1c2nc(Cc3ccccc3)[nH]c2N2C[C@@H](Cc3ccccc3)N=C2N1C1CC1 |  |  | inhibition [14]: 21%
CCN1C(=O)c2c(nc(I)n2Cc2ccc(O)cc2)N2C[C@@H](Cc3ccccc3)N=C12 | 3.3 nM | 93.9 | 
CCN1C(=O)c2nc(CCc3ccccc3)n(Cc3ccccc3)c2N2C[C@@H](Cc3ccccc3)N=C12 | 74 nM | 7.4 | 
